Experimental data: ChEMBL document CHEMBL2034960, “Bryonolic acid transcriptional control of anti-inflammatory and antioxidant genes in macrophages in vitro and in vivo” (J Nat Prod, 2012)
The source made the active and inactive calls. No cut-off for these calls is given here.

What was measured:
[1] = molecular target: T1, Nuclear factor erythroid 2-related factor 2 (Mus musculus) (UniProt Q60795); assay: Induction of Nrf2-mediated GCLC mRNA expression in mouse RAW264.7 cells at 100 uM after 24 hrs by quantitative RT-PCR analysis relative to control; format: cell-based
T1 sequence (whole entry): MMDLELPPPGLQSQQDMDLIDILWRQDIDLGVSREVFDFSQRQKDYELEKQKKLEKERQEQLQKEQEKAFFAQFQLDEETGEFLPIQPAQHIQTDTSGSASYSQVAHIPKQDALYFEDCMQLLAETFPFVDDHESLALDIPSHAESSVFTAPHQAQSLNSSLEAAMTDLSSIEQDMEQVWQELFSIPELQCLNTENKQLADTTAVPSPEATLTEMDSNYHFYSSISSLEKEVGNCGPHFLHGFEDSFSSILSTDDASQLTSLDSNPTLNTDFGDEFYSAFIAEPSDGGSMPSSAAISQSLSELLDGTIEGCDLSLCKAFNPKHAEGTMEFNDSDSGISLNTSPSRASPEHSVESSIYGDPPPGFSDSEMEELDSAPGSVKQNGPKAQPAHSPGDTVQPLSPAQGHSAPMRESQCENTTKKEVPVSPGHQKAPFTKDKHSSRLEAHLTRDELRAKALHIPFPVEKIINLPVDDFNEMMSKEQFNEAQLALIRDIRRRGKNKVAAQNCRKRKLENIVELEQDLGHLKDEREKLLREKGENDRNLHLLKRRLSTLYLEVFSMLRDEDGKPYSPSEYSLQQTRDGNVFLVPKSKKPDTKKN

RAW264.7 [2] = assay: Antiinflammatory activity in mouse RAW264.7 cells assessed as inhibition of LPS-induced iNOS protein expression at 100 uM after 24 hrs by immunoblot analysis; format: functional, cell-based
RAW264.7 [3] = assay: Antioxidant activity in mouse RAW264.7 cells assessed as induction of HO1 expression at 50 uM after 24 hrs by immunoblot analysis; format: functional, cell-based
[4] = molecular target: T1, Nuclear factor erythroid 2-related factor 2 (Mus musculus); assay: Induction of Nrf2-mediated HO1 mRNA expression in mouse RAW264.7 cells at 100 uM after 16 to 20 hrs by quantitative RT-PCR analysis relative to control; format: cell-based
RAW264.7 [5] = assay: Antiinflammatory activity in mouse RAW264.7 cells assessed as inhibition of LPS-induced iNOS […] expression at 50 uM after 24 hrs by immunoblot analysis; format: functional, cell-based
[6] = molecular target: T1, Nuclear factor erythroid 2-related factor 2 (Mus musculus); assay: Induction of Nrf2-mediated GR mRNA expression in mouse RAW264.7 cells at 100 uM after 20 hrs by quantitative RT-PCR analysis relative to control; format: cell-based
RAW264.7 [7] = assay: Antioxidant activity in mouse RAW264.7 cells assessed as induction of HO1 expression at 100 uM after 66 hrs by immunoblot analysis; format: functional, cell-based
RAW264.7 [8] = assay: Antioxidant activity in LPS-stimulated mouse RAW264.7 cells assessed as induction of HO-1 mRNA expression at 100 uM after 4 hrs by RT-PCR analysis relative to control; format: functional
RAW264.7 [9] = assay: Antioxidant activity in LPS-stimulated mouse RAW264.7 cells assessed as induction of HO-1 protein expression after 24 hrs by immunoblot analysis; format: functional, cell-based
RAW264.7 [10] = assay: Antiinflammatory activity in mouse RAW264.7 cells assessed as inhibition of LPS-induced iNOS protein expression after 24 hrs by immunoblot analysis; format: functional, cell-based
[11] = molecular target: T1, Nuclear factor erythroid 2-related factor 2 (Mus musculus); assay: Induction of Nrf2-mediated HO1 […] expression in C57BL/6 mouse primary peritoneal macrophages at 50 uM after 48 hrs by immunoblot analysis
[12] = molecular target: T1, Nuclear factor erythroid 2-related factor 2 (Mus musculus); assay: Induction of nuclear translocation of Nrf2 in mouse RAW264.7 cells assessed as decrease in cytoplasmic fraction at 100 uM after 1 to 4 hrs; format: cell-based
In short: (§1)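 RAW 264.7 macrophages treated with 50 or 100 μM compound for various times (1–4 h window examined). Cytoplasmic and nuclear fractions were separated and probed for Nrf2 by immunoblot. Translocation was scored as loss of cytoplasmic Nrf2 and nuclear accumulation relative to DMSO control.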

[13] = molecular target: T1, Nuclear factor erythroid 2-related factor 2 (Mus musculus); assay: Induction of Nrf2-mediated HO1 […] expression in C57BL/6 mouse primary peritoneal macrophages after 48 hrs by immunoblot analysis
RAW264.7 [14] = assay: Antioxidant activity in mouse RAW264.7 cells assessed as induction of HO1 expression at 100 uM after 48 hrs by immunoblot analysis; format: functional, cell-based
[15] = molecular target: T1, Nuclear factor erythroid 2-related factor 2 (Mus musculus); assay: Induction of Nrf2-mediated NQO1 mRNA expression in mouse RAW264.7 cells at 100 uM after 24 hrs by quantitative RT-PCR analysis relative to control; format: cell-based
In short: (§2)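 RAW 264.7 cells (DMEM, 10% FBS, 37°C, 5% CO2) exposed to 100 μM compound for a series of time points without stated LPS activation. Total RNA isolated, converted to cDNA, and NQO1 quantified by TaqMan real-time RT-PCR using mouse-specific assays. Fold change versus control derived by the ΔΔCt relative quantification method (40 cycles, 95/60 °C).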

[16] = molecular target: T1, Nuclear factor erythroid 2-related factor 2 (Mus musculus); assay: Induction of Nrf2-mediated GCLC mRNA expression in mouse RAW264.7 cells at 100 uM after 20 hrs by quantitative RT-PCR analysis relative to control; format: cell-based
Mus musculus = assay: Induction of HO1 […] expression in Nrf2-wild type C57BL/6 mouse liver at 500 mg/kg, ip measured after 8 hrs by immunoblot analysis
[17] = molecular target: T1, Nuclear factor erythroid 2-related factor 2 (Mus musculus); assay: Induction of Nrf2-mediated HO1 mRNA expression in mouse RAW264.7 cells at 100 uM after 24 hrs by quantitative RT-PCR analysis relative to control; format: cell-based
RAW264.7 [18] = assay: Induction of Nrf2 mRNA expression in mouse RAW264.7 cells at 100 uM after 20 hrs by quantitative RT-PCR analysis relative to control; format: functional
[19] = molecular target: T1, Nuclear factor erythroid 2-related factor 2 (Mus musculus); assay: Induction of Nrf2-mediated NQO1 mRNA expression in mouse RAW264.7 cells at 100 uM after 20 hrs by quantitative RT-PCR analysis relative to control; format: cell-based; in short: as §2
RAW264.7 [20] = assay: Antioxidant activity in mouse RAW264.7 cells assessed as induction of HO1 expression after 24 hrs by immunoblot analysis
[21] = molecular target: T1, Nuclear factor erythroid 2-related factor 2 (Mus musculus); assay: Induction of nuclear translocation of Nrf2 in mouse RAW264.7 cells assessed as decrease in cytoplasmic fraction at 100 uM after 1 hr; format: cell-based; in short: as §1
[22] = molecular target: T1, Nuclear factor erythroid 2-related factor 2 (Mus musculus); assay: Induction of Nrf2-mediated HO1 […] expression in C57BL/6 mouse primary peritoneal macrophages at 10 uM after 48 hrs by immunoblot analysis
RAW264.7 [23] = assay: Antioxidant activity in LPS-stimulated mouse RAW264.7 cells assessed as induction of HO-1 protein expression at 50 uM after 24 hrs by immunoblot analysis; format: functional, cell-based
RAW264.7 [24] = assay: Antiinflammatory activity in mouse RAW264.7 cells assessed as inhibition of LPS-induced iNOS protein expression at 50 uM after 24 hrs by immunoblot analysis relative to control; format: functional, cell-based

Activity [1]: inactive
Activity [4]: Active
fold change (FC) [6]: 1.5
Activity [11]: Active
Activity [12]: Active
Activity [13]: Dose-dependent effect
Activity [15]: Active
fold change (FC) [16]: 1.8
Activity [17]: Active
fold change (FC) [19]: 11.7
Activity [21]: Active
Activity [22]: Active
SMILES: CC1(C)[C@@H](O)CC[C@]2(C)C3=C(CC[C@@H]12)[C@@]1(C)CC[C@@]2(C)CC[C@@](C)(C(=O)O)C[C@H]2[C@]1(C)CC3 [BRYONOLIC ACID]
Activity (RAW264.7 [2]): Active
Activity (RAW264.7 [3]): Active
Activity (RAW264.7 [5]): Active
Activity (RAW264.7 [7]): inactive
fold change (FC) (RAW264.7 [8]): 4.1
Activity (RAW264.7 [9]): Dose-dependent effect
Activity (RAW264.7 [10]): Dose-dependent effect
Activity (RAW264.7 [14]): Active
Activity (Mus musculus): Active
fold change (FC) (RAW264.7 [18]): 1.8
Activity (RAW264.7 [20]): Dose-dependent effect
Activity (RAW264.7 [23]): Active
Activity (RAW264.7 [24]): Active
